Calls of active or inactive are those of the source. The calls are words filed in the database; no cut-off is given here.
Key:
[1] = Cell cycle arrest in human HCT116 cells assessed as S phase accumulation at 0.5 uM after 48 hrs by Annexin V-FITC/propidium iodide staining based flow cytometry (reference value: 28.43%); assay type: functional; details: HCT-116
HCT-116 [2] = assay: Induction of apoptosis in human HCT116 cells assessed as necrotic cells at 8 uM after 48 hrs by Annexin V-FITC/propidium iodide staining based flow cytometry (reference value: 0.8%); assay type: functional
HCT-116 [3] = assay: Induction of apoptosis in human HCT116 cells assessed as increase in intracellular reactive oxygen species at 0.17 to 8 uM by DCFH-DA probe-based flow cytometry; assay type: functional, cell-based; details: TDE = time-dependent effect
Method in brief: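 For the dose series, HCT116 cells were seeded at 5 × 10⁴ cells/well, grown 24 h, then exposed 3 h to DMSO or graded compound levels, with a Rosup positive group. Cells were washed with PBS and serum-free medium, loaded with DCFH-DA (1 μmol/L) in serum-free medium at 37 °C for 20 min, and ROS fluorescence was read by flow cytometry.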

[4] = Cell cycle arrest in human HCT116 cells assessed as sub-G1 phase accumulation at 2 uM after 48 hrs by Annexin V-FITC/propidium iodide staining based flow cytometry (reference value: 4.36%); assay type: functional; details: HCT-116
HCT-116 [5] = assay: Induction of apoptosis in human HCT116 cells assessed as activation of cleaved caspases 3 after 9 hrs by Western blot method; assay type: functional, cell-based
Method in brief: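 HCT116 plated at 4×10^5 cells/well and incubated with or without compound for 9 h. Protein then extracted and run on 12% SDS-PAGE western blot probed with anti-cleaved caspase 3, anti-caspase 3, anti-Bax and anti-Bcl-2.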

HCT-116 [6] = assay: Induction of apoptosis in human HCT116 cells assessed as early apoptotic cells at 0.5 uM after 48 hrs by Annexin V-FITC/propidium iodide staining based flow cytometry (reference value: 3.8%); assay type: functional
Method in brief: (§1)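 HCT116 seeded at 2×10^5 cells/well, cultured 6 h, then treated 48 h at 0.1, 0.5, 1, 4, 8 or 16 µM; DMSO (0.1%) served as vehicle. Cells washed twice in cold PBS, resuspended in binding buffer with FITC Annexin V and PI for 15 min at RT in the dark, diluted, and run on flow cytometry within 1 h.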

HCT-116 [7] = assay: Induction of apoptosis in human HCT116 cells assessed as increase in intracellular reactive oxygen species at 2 to 3 hrs by DCFH-DA probe-based flow cytometry; assay type: functional, cell-based
HCT-116 [8] = assay: Induction of apoptosis in human HCT116 cells assessed as early apoptotic cells at 1 uM after 48 hrs by Annexin V-FITC/propidium iodide staining based flow cytometry (reference value: 3.8%); assay type: functional; method in brief: as §1

CC(C)(C)OC(=O)/C=C1/C(=O)Nc2ccccc21
Activity [1]: 28.9%
Activity (HCT-116 [2]): 0.8%
Activity (HCT-116 [3]): Tde
Activity [4]: 3.42%
Activity (HCT-116 [5]): Active
Activity (HCT-116 [6]): 2.9%
Activity (HCT-116 [7]): Dose-dependent effect
Activity (HCT-116 [8]): 2.6%
